Experimental data pooled from the literature.
CYP3A4: Cytochrome P450 3A4 (CYP3A4, Homo sapiens, UniProt P08684)
ALDH2: Aldehyde dehydrogenase, mitochondrial (ALDH2, Homo sapiens, UniProt P05091)
CHRM1: Muscarinic acetylcholine receptor M1 (CHRM1, Homo sapiens, UniProt P11229)
HDAC11: Histone deacetylase 11 (HDAC11, Homo sapiens, UniProt Q96DB2)

target	assay	system	setting	IC50	SMILES
CYP3A4	enzyme activity, inhibitor	human, liver microsomes	5 min, pH 7.4, testosterone probe	49 µM	CC(C)(C)S(=O)(=O)c1cc2c(Nc3ccc4scnc4c3)ncnc2cc1OCCOP(=O)(O)O
Coagulation factor XII (F12, Homo sapiens, UniProt P00748)	enzyme activity, inhibitor	–	–	0.0326 µM	N=C(N)c1ccc2cc(OC(=O)c3ccc(N=C(N)N)cc3)ccc2c1
ALDH2	enzyme activity, inhibitor, fluorescence	–	–	< 10 µM	OC[C@H]1O[C@@H](Oc2ccc(O)c3cccc(O)c23)[C@H](O)[C@@H](O)[C@@H]1O
CHRM1	ligand displacement, radioligand	–	cell membranes	> 30 µM	O=C(CCNC(=O)CNC(=O)CC(c1ccccc1)(c1ccccc1)c1ccccc1)NC[C@@H]1CCCN(Cc2ccc(F)nc2)C1
HDAC11	enzyme activity, inhibitor	–	–	> 10 µM	COc1ccc(N(Cc2csc(-c3ccc(Br)cc3)n2)C(=O)CCCCCC(=O)NO)cc1
CHRM1	ligand displacement, radioligand	–	cell membranes	13.9 µM	O=C(CCNC(=O)CNC(=O)CC(c1ccccc1)(c1ccccc1)c1ccccc1)NC[C@H]1CCCN(Cc2ccc(F)cc2)C1
Taste receptor type 2 member 14 (TAS2R14, Homo sapiens, UniProt Q9NYV8, S265A)	inositol phosphate, antagonist, TR-FRET	–	–	1000 µM	CCCN(CCC)S(=O)(=O)c1ccc(C(=O)O)cc1
ALDH2	enzyme activity, inhibitor, fluorescence	–	–	< 10 µM	CC(C)N(CCC(=O)c1ccc2ccccc2c1)Cc1ccccc1
Solute carrier organic anion transporter family member 1B1 (SLCO1B1, Homo sapiens, UniProt Q9Y6L6)	transporter uptake, inhibitor, radiometric	–	oocytes	7.34 µM	CCc1oc2cc(F)c(F)cc2c1C(=O)c1cc(Br)c(O)c(Br)c1
Short transient receptor potential channel 5 (Mus musculus, UniProt Q9QX29)	ion current, inhibitor, patch clamp	–	–	2.88 µM	CN(C)CCC=C1c2ccccc2CCc2ccccc21
Tyrosine-protein kinase JAK1 (JAK1, Homo sapiens, UniProt P23458)	enzyme activity, inhibitor, ELISA	–	–	0.804 µM	Cc1cc2c(cc1C)N[C@H](c1ccccc1)[C@@H](O)C(=O)N2
Endonuclease III-like protein 1 (NTHL1, Homo sapiens, UniProt P78549)	enzyme activity, inhibitor	–	–	> 100 µM	Nc1cnccc1Nc1ccc(Cl)c(Cl)c1
ALDH2	enzyme activity, inhibitor, fluorescence	–	–	0.9 µM	O=C1Nc2ccccc2/C1=C\c1cc(F)c(O)c(F)c1
CYP3A4	enzyme activity, inhibitor	–	–	7.07 µM	O=C(O)c1cc(-c2ccc(-n3ccnn3)cc2)c2ccc(-c3ccc(C(F)(F)F)cc3)cc2c1
CYP3A4	enzyme activity, inhibitor, fluorescence	–	pH 8	56.1 µM	CN(C)C(=O)c1cc2cnc(Nc3ccc(-c4ccc5c(=O)cc(N6CCOCC6)oc5c4)cc3)nc2n1C1CCCC1
HDAC11	enzyme activity, inhibitor	–	–	> 10 µM	COc1ccc(N(Cc2nc(-c3ccc(F)cc3)cs2)C(=O)CCCCCC(=O)NO)cc1
ALDH2	enzyme activity, inhibitor, fluorescence	–	–	< 10 µM	Nc1nc2c(s1)C(c1ccccc1Cl)CC(=O)N2 (centres unmarked)
